According to ChEMBL document CHEMBL3585272, “Syntheses and Antibacterial Activity of N-Acylated Ciprofloxacin Derivatives Based on the Trimethyl Lock” (ACS Med Chem Lett, 2015):
≈ marks a conversion by molar mass, not a printed value.

What was measured:
Staphylococcus aureus [1] = test: Antibacterial activity against Staphylococcus aureus SG511 at 0.1 mM incubated for 24 hrs at 37 degC by agar diffusion assay; assay type: functional; settings: SG511, 24 h, read-out: DIZ
Summary of the method: (§1)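 Agar well diffusion. 50 μL of a 0.1 mM solution in 1:9 DMSO/MeOH was added to 9 mm wells in Standard I nutrient agar or Mueller Hinton II agar. Plates were incubated at 37 °C for 24 h, or 44 h for M. vaccae, then inhibition zones were read. Unclear zones were scored separately.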

Mycolicibacterium vaccae [2] = test: Antibacterial activity against Mycobacterium vaccae IMET10670 assessed as unclear inhibition zone or inhibition zone with many colonies at 0.1 mM incubated for 44 hrs at 37 degC by agar diffusion assay; assay type: functional; settings: IMET10670, 44 h, read-out: DIZ; summary of the method: as §1
Escherichia coli [3] = test: Antibacterial activity against Escherichia coli DC0 by broth microdilution method; assay type: functional
Summary of the method: (§2)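 Broth microdilution in Mueller-Hinton broth No.2 (MHII) following CLSI guidelines. The MIC (μM) was read by visual end point. Each compound was tested in triplicate.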

Escherichia coli [4] = test: Antibacterial activity against Escherichia coli X580 at 0.1 mM incubated for 24 hrs at 37 degC by agar diffusion assay; assay type: functional; settings: X580, 24 h, read-out: DIZ; summary of the method: as §1
Micrococcus luteus [5] = test: Antibacterial activity against Micrococcus luteus ATCC 10240 by broth microdilution method; assay type: functional; summary of the method: as §2
Escherichia coli [6] = test: Antibacterial activity against Escherichia coli DC0 assessed as unclear inhibition zone or inhibition zone with many colonies at 0.1 mM incubated for 24 hrs at 37 degC by agar diffusion assay; assay type: functional; settings: DC0, 24 h, read-out: DIZ; summary of the method: as §1
Acinetobacter baumannii [7] = test: Antibacterial activity against Acinetobacter baumannii ATCC 17961 assessed as unclear inhibition zone or inhibition zone with many colonies at 0.1 mM incubated for 24 hrs at 37 degC by agar diffusion assay; assay type: functional; settings: ATCC 17961, 24 h, read-out: DIZ; summary of the method: as §1
Staphylococcus aureus [8] = test: Antibacterial activity against Staphylococcus aureus SG511 by broth microdilution method; assay type: functional; summary of the method: as §2
Escherichia coli [9] = test: Antibacterial activity against Escherichia coli DC2 by broth microdilution method; assay type: functional; summary of the method: as §2
Pseudomonas aeruginosa [10] = test: Antibacterial activity against wild type Pseudomonas aeruginosa K799 assessed as unclear inhibition zone or inhibition zone with many colonies at 0.1 mM incubated for 24 hrs at 37 degC by agar diffusion assay; assay type: functional; settings: K799, 24 h, read-out: DIZ; summary of the method: as §1
Escherichia coli [11] = test: Antibacterial activity against Escherichia coli DC0 at 0.1 mM incubated for 24 hrs at 37 degC by agar diffusion assay; assay type: functional; settings: DC0, 24 h, read-out: DIZ; summary of the method: as §1
Mycolicibacterium vaccae [12] = test: Antibacterial activity against Mycobacterium vaccae IMET10670 at 0.1 mM incubated for 44 hrs at 37 degC by agar diffusion assay; assay type: functional; settings: IMET10670, 44 h, read-out: DIZ; summary of the method: as §1
Pseudomonas aeruginosa [13] = test: Antibacterial activity against Pseudomonas aeruginosa K799/61 at 0.1 mM incubated for 24 hrs at 37 degC by agar diffusion assay; assay type: functional; settings: K799/61, 24 h, read-out: DIZ; summary of the method: as §1
Pseudomonas aeruginosa [14] = test: Antibacterial activity against wild type Pseudomonas aeruginosa K799 by broth microdilution method; assay type: functional; summary of the method: as §2
Pseudomonas aeruginosa [15] = test: Antibacterial activity against Pseudomonas aeruginosa K799/61 by broth microdilution method; assay type: functional; summary of the method: as §2
Pseudomonas aeruginosa [16] = test: Antibacterial activity against wild type Pseudomonas aeruginosa K799 at 0.1 mM incubated for 24 hrs at 37 degC by agar diffusion assay; assay type: functional; settings: K799, 24 h, read-out: DIZ; summary of the method: as §1
Mycolicibacterium vaccae [17] = test: Antibacterial activity against Mycobacterium vaccae IMET10670 by broth microdilution method; assay type: functional; summary of the method: as §2
Acinetobacter baumannii [18] = test: Antibacterial activity against Acinetobacter baumannii ATCC 17961 at 0.1 mM incubated for 24 hrs at 37 degC by agar diffusion assay; assay type: functional; settings: ATCC 17961, 24 h, read-out: DIZ; summary of the method: as §1
Bacillus subtilis [19] = test: Antibacterial activity against Bacillus subtilis ATCC 6633 at 0.1 mM incubated for 24 hrs at 37 degC by agar diffusion assay; assay type: functional; settings: ATCC 6633, 24 h, read-out: DIZ; summary of the method: as §1
Acinetobacter baumannii [20] = test: Antibacterial activity against Acinetobacter baumannii ATCC 17961 by broth microdilution method; assay type: functional; summary of the method: as §2
Escherichia coli [21] = test: Antibacterial activity against Escherichia coli X580 assessed as unclear inhibition zone or inhibition zone with many colonies at 0.1 mM incubated for 24 hrs at 37 degC by agar diffusion assay; assay type: functional; settings: X580, 24 h, read-out: DIZ; summary of the method: as §1
Pseudomonas aeruginosa [22] = test: Antibacterial activity against Pseudomonas aeruginosa K799/61 assessed as unclear inhibition zone or inhibition zone with many colonies at 0.1 mM incubated for 24 hrs at 37 degC by agar diffusion assay; assay type: functional; settings: K799/61, 24 h, read-out: DIZ; summary of the method: as §1
Escherichia coli [23] = test: Antibacterial activity against Escherichia coli DC2 at 0.1 mM incubated for 24 hrs at 37 degC by agar diffusion assay; assay type: functional; settings: DC2, 24 h, read-out: DIZ; summary of the method: as §1
Bacillus subtilis [24] = test: Antibacterial activity against Bacillus subtilis ATCC 6633 by broth microdilution method; assay type: functional; summary of the method: as §2
Micrococcus luteus [25] = test: Antibacterial activity against Micrococcus luteus ATCC 10240 at 0.1 mM incubated for 24 hrs at 37 degC by agar diffusion assay; assay type: functional; settings: ATCC 10240, 24 h, read-out: DIZ; summary of the method: as §1
[26] = Retention time of the compound in presence of methyl mercaptoacetate in CH3CN/PBS solution at 37 degC incubated for 3 hrs by HPLC method; assay type: physicochemical; settings: buffer
Pseudomonas aeruginosa [27] = test: microbe, parasite or virus in culture; settings: K799, 24 h, read-out: DIZ
Bacillus subtilis [28] = test: microbe, parasite or virus in culture; settings: ATCC 6633, 24 h, read-out: DIZ
Escherichia coli [29] = test: Antibacterial activity against Escherichia coli DC0 at 5 ug/ml incubated for 24 hrs at 37 degC by agar diffusion assay; settings: DC0, 24 h, read-out: DIZ
Bacillus subtilis [30] = test: microbe, parasite or virus in culture; settings: ATCC 6633, 24 h, read-out: DIZ; remark: listed apart in the source
Staphylococcus aureus [31] = test: Antibacterial activity against Staphylococcus aureus SG511 at 5 ug/ml incubated for 24 hrs at 37 degC by agar diffusion assay; settings: SG511, 24 h, read-out: DIZ
Pseudomonas aeruginosa [32] = test: microbe, parasite or virus in culture; settings: K799/61, 24 h, read-out: DIZ
Acinetobacter baumannii [33] = test: microbe, parasite or virus in culture; settings: ATCC 17961, 24 h, read-out: DIZ
Mycolicibacterium vaccae [34] = test: Antibacterial activity against Mycobacterium vaccae IMET10670 at 5 ug/ml incubated for 44 hrs at 37 degC by agar diffusion assay; assay type: functional; settings: IMET10670, 44 h, read-out: DIZ
Summary of the method: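 Agar well diffusion with the sample in H2O at 5 μg/mL. 50 μL was added to 9 mm wells in nutrient or Mueller Hinton II agar. Plates were incubated at 37 °C for 24 h, or 44 h for M. vaccae, and inhibition zones were read.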

Micrococcus luteus [35] = test: Antibacterial activity against Micrococcus luteus ATCC 10240 at 5 ug/ml incubated for 24 hrs at 37 degC by agar diffusion assay; assay type: functional; settings: ATCC 10240, 24 h, read-out: DIZ
Summary of the method: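 Agar well diffusion: the drug was dissolved in water and added to 9 mm wells cut in Standard I Nutrient Agar or Mueller Hinton II agar seeded with the strain. Inhibition zone diameters were read after 24 h at 37 °C. Zones were scored as very unclear where the zone boundary was indistinct.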

Acinetobacter baumannii [36] = test: microbe, parasite or virus in culture; settings: ATCC 17961, 24 h, read-out: DIZ; remark: listed apart in the source
Pseudomonas aeruginosa [37] = test: microbe, parasite or virus in culture; settings: K799/61, 24 h, read-out: DIZ; remark: listed apart in the source

Row | Structure (SMILES) | zone of inhibition at 100 µM (Staphylococcus aureus [1]) [mm] | MIC (Escherichia coli [3]) [µM] | zone of inhibition at 100 µM (Escherichia coli [4]) [mm] | MIC (Micrococcus luteus [5]) [µM] | zone of inhibition at 100 µM (Escherichia coli [6]) [mm] | zone of inhibition at 100 µM (Acinetobacter baumannii [7]) [mm] | MIC (Staphylococcus aureus [8]) [µM] | MIC (Escherichia coli [9]) [µM] | zone of inhibition at 100 µM (Pseudomonas aeruginosa [10]) [mm] | zone of inhibition at 100 µM (Escherichia coli [11]) [mm] | zone of inhibition at 100 µM (Mycolicibacterium vaccae [12]) [mm] | zone of inhibition at 100 µM (Pseudomonas aeruginosa [13]) [mm] | MIC (Pseudomonas aeruginosa [14]) [µM] | MIC (Pseudomonas aeruginosa [15]) [µM] | zone of inhibition at 100 µM (Pseudomonas aeruginosa [16]) [mm] | MIC (Mycolicibacterium vaccae [17]) [µM] | zone of inhibition at 100 µM (Acinetobacter baumannii [18]) [mm] | zone of inhibition at 100 µM (Bacillus subtilis [19]) [mm] | MIC (Acinetobacter baumannii [20]) [µM] | MIC (Bacillus subtilis [24]) [µM] | further results
1 | CC1=C(N)C(=O)C(C(C)(C)CC(=O)N2CCN(c3cc4c(cc3F)c(=O)c(C(=O)O)cn4C3CC3)CC2)=C(C)C1=O | 31 | 25 (≈ 14.1 µg/mL) | 31 | 12.5 (≈ 7.06 µg/mL) | 23 | 30 | < 0.05 | 12.5 (≈ 7.06 µg/mL) | 32 | 16 | 24 | 31 | 2.5 (≈ 1.41 µg/mL) | 5 (≈ 2.82 µg/mL) | 22 | 2 (≈ 1.13 µg/mL) | 24 | 36 | 0.6 (≈ 0.339 µg/mL) | < 0.05 | zone of inhibition at 100 µM (Mycolicibacterium vaccae [2]): 30 mm; zone of inhibition at 100 µM (Escherichia coli [21]): 37 mm; zone of inhibition at 100 µM (Pseudomonas aeruginosa [22]): 35 mm; zone of inhibition at 100 µM (Escherichia coli [23]): 23 mm; zone of inhibition at 100 µM (Micrococcus luteus [25]): 17 mm
2 | c1ccc(N2CCNCC2)cc1 [PHENYLPIPERAZINE] | – | – | – | – | – | – | – | – | – | – | – | – | – | – | – | – | – | – | – | – | Retention_time [26]: 8.5 min
3 | O=C(O)c1cn(C2CC2)c2cc(N3CCNCC3)c(F)cc2c1=O [CIPROFLOXACIN] | – | 0.47 (≈ 0.156 µg/mL) | – | 8 (≈ 2.65 µg/mL) | – | – | 0.47 (≈ 0.156 µg/mL) | 0.24 (≈ 0.0795 µg/mL) | – | – | – | – | 0.47 (≈ 0.156 µg/mL) | 0.24 (≈ 0.0795 µg/mL) | – | 0.47 (≈ 0.156 µg/mL) | – | – | 0.24 (≈ 0.0795 µg/mL) | 0.03 (≈ 0.00994 µg/mL) | zone of inhibition at 1.66 µg/mL (Pseudomonas aeruginosa [27]): 15 mm; zone of inhibition at 1.66 µg/mL (Bacillus subtilis [28]): 24 mm; zone of inhibition at 5 µg/mL (Escherichia coli [29]): 18 mm; zone of inhibition at 1.66 µg/mL (Bacillus subtilis [30]): 20 mm; zone of inhibition at 5 µg/mL (Staphylococcus aureus [31]): 21 mm; zone of inhibition at 1.66 µg/mL (Pseudomonas aeruginosa [32]): 24 mm; zone of inhibition at 5 µg/mL (Acinetobacter baumannii [33]): 21 mm; zone of inhibition at 5 µg/mL (Mycolicibacterium vaccae [34]): 23 mm; zone of inhibition at 5 µg/mL (Micrococcus luteus [35]): 0 mm; zone of inhibition at 5 µg/mL (Acinetobacter baumannii [36]): 18 mm; zone of inhibition at 1.66 µg/mL (Pseudomonas aeruginosa [37]): 19 mm
4 | COC(=O)CSc1c(C)c(O)c(C)c2c1OC(=O)CC2(C)C | – | – | – | – | – | – | – | – | – | – | – | – | – | – | – | – | – | – | – | – | Retention_time [26]: 9.2 min
5 | CC1=C(Br)C(=O)C(C(C)(C)CC(=O)N2CCN(c3cc4c(cc3F)c(=O)c(C(=O)O)cn4C3CC3)CC2)=C(C)C1=O | 25 | 12.5 (≈ 7.86 µg/mL) | 33 | 1.56 (≈ 0.98 µg/mL) | 21 | 23 | 0.1 (≈ 0.0628 µg/mL) | 8.33 (≈ 5.24 µg/mL) | 35 | 17 | 37 | 29 | 5 (≈ 3.14 µg/mL) | 2.5 (≈ 1.57 µg/mL) | 29 | 2 (≈ 1.26 µg/mL) | 18 | 35 | 0.78 (≈ 0.49 µg/mL) | < 0.05 | zone of inhibition at 100 µM (Escherichia coli [21]): 40 mm; zone of inhibition at 100 µM (Pseudomonas aeruginosa [22]): 38 mm; zone of inhibition at 100 µM (Escherichia coli [23]): 24 mm; zone of inhibition at 100 µM (Micrococcus luteus [25]): 19 mm
